Bioassay records from PubChem BioAssay.
A selection: hits, their analogues and other compounds. The true share with any hit is near 1.8%.
M5 antag = blocks acetylcholine activation of human M5 receptor. P08912. hit rate 0.59% among 360,000. CHO-hM5 cells, Fluo-8 calcium fluorescence, ACh EC80. inhibition, % at 3 µM;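 active means inhibition above a per-plate cutoff, the mean of that plate's test compounds plus 3 SD, cut at about 27% in these data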;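 further: 0% = acetylcholine EC80 with DMSO and 100% = DMSO without agonist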
M5 PAM = positive allosteric modulators of human muscarinic M5 receptor; hit rate 0.3% among 360,000; activation, % at 3 µM; CHO-K1 hM5, Fluo-8 calcium, ACh EC20 PAM; 0% = ACh EC20, 100% = ACh EC100; AID 624038; P08912;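 active means activation above the run cutoff, the mean activation of all test compounds plus 3 SD, cut at about 18% in these data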
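Assay system: CHO-K1 hM5 cells. Also added: acetylcholine at EC20 concentration, added after compound. Dosing: 3 µM, single dose. Times: compound preincubation 140 s before EC20 acetylcholine addition. Signal: Fluo-8 calcium fluorescence. Measure: % activation relative to EC20 and EC100 ACh responses. Repeats: singlicate, one well per test compound.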
CHRM4 agonist = agonists of human muscarinic M4 receptor (CHRM4). P08173. CHO-K1 hM4/Gqi5, Fluo-8 calcium fluorescence; vehicle 0%, full acetylcholine response 100%. activation, % at 3 µM. hit rate 0.14% among 360,000. AID 624127;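 active means activation above the run mean over all test wells plus 3 SD, cut at about 32% in these data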;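 further: peak over basal fluorescence ratio per well then scaled between controls; 0% = DMSO wells and 100% = acetylcholine at EC100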
Target sequence (P08173 whole entry, looked up): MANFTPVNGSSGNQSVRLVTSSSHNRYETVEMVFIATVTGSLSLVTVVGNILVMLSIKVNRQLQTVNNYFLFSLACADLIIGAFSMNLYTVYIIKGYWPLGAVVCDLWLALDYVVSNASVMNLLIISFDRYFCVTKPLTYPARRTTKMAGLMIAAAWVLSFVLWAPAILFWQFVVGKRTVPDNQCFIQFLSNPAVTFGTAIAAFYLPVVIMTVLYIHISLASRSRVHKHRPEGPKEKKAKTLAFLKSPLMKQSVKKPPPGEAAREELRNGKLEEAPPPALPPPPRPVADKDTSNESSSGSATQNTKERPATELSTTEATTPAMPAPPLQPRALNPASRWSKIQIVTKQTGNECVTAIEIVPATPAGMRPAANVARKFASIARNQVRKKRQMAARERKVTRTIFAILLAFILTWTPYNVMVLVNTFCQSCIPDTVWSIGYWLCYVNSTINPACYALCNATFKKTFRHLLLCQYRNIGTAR
M5 ag = agonists of human muscarinic M5 receptor (CHRM5); P08912; CHO-K1 hM5 cells, Fluo-8 calcium fluorescence; 0% DMSO wells, 100% maximal acetylcholine response; activation, % at 3 µM; hit rate 0.19% among 360,000; AID 624037;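 active means activation above the run's mean over test compounds plus 3 SD, cut at about 23% in these data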;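 further: signal is peak over basal fluorescence ratio across the kinetic read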
M4 PAM = CHRM4 positive allosteric modulation; P08173; CHO-K1 hM4/Gqi5, Fluo-8 calcium fluorescence, ACh EC20; 0% = ACh EC20, 100% = maximal ACh; activation, % at 3 µM; hit rate 0.4% among 360,000;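 active means activation above its plate's cutoff, the mean activation of sample wells plus 3 SD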
CHRM4 antagonist = CHRM4 antagonism in calcium assay; P08173; hit rate 0.73% among 360,000; inhibition, % at 3 µM; AID 624125; CHO-hM4 cells, ACh EC80, Fluo-8 calcium fluorescence;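 active means inhibition above its plate's cutoff, the mean inhibition of sample wells plus 3 SD, cut at about 27% in these data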;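 further: 0% = acetylcholine EC80 with DMSO and 100% = DMSO without agonist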
Starred values were filed as active, the others as inactive.

SMILES	M5 antag	M5 PAM	CHRM4 agonist	M5 ag	M4 PAM	CHRM4 antagonist
COc1ccc(Nc2nc(N3CCCC3)c3ccccc3n2)cc1	6	-4	5	-2	1	6
COc1ccc2nc(C)cc(NCc3ccc(F)cc3)c2c1	32*	-6	32*	14	-7	27*
Cc1c(P(=S)(c2ccccc2)c2ccccc2)[n+]2ccccc2n1CCc1ccccc1	12	-7	1	-4	-15	56*
CCn1c(C)c(C(C)=O)c(N2CCN(c3ccccc3)CC2)nc1=S	-6	-5	0	-8	-8	2
O=c1ccc(-c2n[nH]c(=S)n2-c2ccc(F)c(Cl)c2)n[nH]1	-6	-1	2	-6	5	-1
CC(=O)OC[C@]12CC[C@H]3[C@@](C)(CC[C@H]4C(C)(C)CCC[C@]34C)[C@@H]1CC(C1=CC(=O)OC1O)O2 (stereo not given in full)	13	-2	2	1	-13	88*
COc1ccccc1Nc1nc(N)nc(CN2CCN(Cc3ccccc3)CC2)n1	4	-4	0	-1	-4	11
O=C(NCC(=O)N1CCc2ccccc2C1)c1ccccc1Cl	14	-6	10	-1	-1	-10
CCN(CC)CCNC(=O)c1ccc(NC(=O)c2cn(-c3ccc(F)cc3)nc2-c2cccc(OC)c2)cc1	67*	-19	3	-8	-18	48*
CNC(=S)N1CCN(c2cccc(OC)c2)CC1	-1	7	2	-1	17	33*
CCOc1cccc(-c2c(C(=O)N/N=C/c3ccc(Br)cc3)nnn2-c2nonc2N)c1	1	18*	9	18	15	-1
O=C(Nc1cccc(-c2cscn2)c1)C1CCN(Cc2ccccn2)CC1	9	-2	0	-5	0	-13
COc1ccc(NC2CCCN(C(=O)c3ccc(OC)cc3OC)C2)cc1 (stereo not given)	1	11	11	0	-2	31*
COc1ccc(CNCCc2ccc(Cl)cc2)cc1OCc1ccccc1	17	-17	20	12	-11	12
CC(C)(CO)NCC(=O)Nc1cc(C(F)(F)F)cc(NC(=O)CNC(C)(C)CO)c1Cl	4	1	1	-1	21*	6
O=C(CSc1ccc(-c2nc3ccccc3[nH]2)cn1)Nc1ccc(S(=O)(=O)NC2CC2)cc1	14	-16	9	-2	-21	31*
CC1CC(C)CN(S(=O)(=O)c2cccc3nsnc23)C1 (stereo not given)	-9	6	0	-2	21*	-10
CCOC(=O)C1CCCN(C(=O)Cn2nc(C)c3c(C)n(-c4ccccc4)nc3c2=O)C1 (stereo not given)	2	13	1	-2	17*	0
O=C(c1ccccc1Nc1ccc(SC(F)F)cc1)N1CCCCC1	1	6	0	-4	36*	20
NS(=O)(=O)c1ccc(-c2ccc(/C=N/Nc3ccc(C(=O)O)cc3)o2)cc1	6	-6	1	-1	10	-2
CCCCn1c(-c2ccc([N+](=O)[O-])cc2)n[nH]c1=S	46*	-21	1	-7	-24	95*
CCCCCCCCCCCCN1[C@@H](CC(=O)OC)c2cc(F)ccc2S1(=O)=O	7	-4	2	-1	30*	-5
Cc1c(C(=O)NCCC2=CCCCC2)oc2ccc(S(=O)(=O)N3CCC4(CC3)OCCO4)cc12	22	-18	15	1	-22	34*
Cc1ccc(NC(=O)CNc2ccccc2N2CCCC2=O)cc1S(=O)(=O)N1CCOCC1	-2	7	0	-4	7	9
COc1ccc(C(=O)Nc2ccc(S(=O)(=O)N3CCc4ccccc43)cc2)cc1	14	-13	18	2	-27	42*
SMILES	M5 antag	M5 PAM	CHRM4 agonist	M5 ag	M4 PAM	CHRM4 antagonist
CCOc1ccc(/C=C(\C#N)C(=O)Nc2cccnc2)cc1	1	4	1	-4	1	3
COc1cc(NC(=O)Nc2nc(C(N)C(C)C)cs2)cc(OC)c1OC (stereo not given)	-6	1	0	0	5	-9
O=C(O)Cn1c(=O)cnc2ccccc21	11	0	2	-3	6	27*
CC(C)[C@H](NC(=O)C1CCN(S(=O)(=O)c2ccccc2)CC1)C(=O)NCc1ccccc1	-13	13	0	-2	15*	-11
CCc1ccc(C2CC(c3ccccc3Cl)Nc3nc(N)nn32)cc1 (stereo not given)	3	-5	13	24*	9	1
Cc1cc(N/N=C/c2ccccc2O)nc(-c2ccccc2O)n1	7	-6	5	-2	-2	-6
CC(C)CN(C(=O)CSc1nc2ccccc2c(=O)[nH]1)c1c(N)n(CC(C)C)c(=O)[nH]c1=O	12	-4	2	3	24*	-10
CN(C)C/C=C/C(O)(c1ccccc1)c1ccccc1	45*	-36	0	-19	-54	55*
C=CCNc1ncnc2c1ncn2[C@H]1CN(Cc2ccc(-c3ccccc3)cc2)C[C@@H](CO)O1	17	-11	15	5	-5	-3
Cc1cccc(C)c1-c1ccc(CN2C(CC(C)C)C(=O)N(Cc3cn(CCO)nn3)CCS2(=O)=O)cc1 (stereo not given)	11	-13	29	3	-13	28*
O=C1OC(/C=C/c2ccc(Cl)cc2Cl)=NC/1=C\c1cccs1	-1	4	0	0	-8	8
CC1CCC(NC(=O)C2CCC(CNS(=O)(=O)c3ccc4c(c3)C(C)(C)C(=O)N4C)CC2)CC1 (stereo not given)	-3	2	2	0	6	-6
COc1ccc(CC(=O)NC(=S)Nc2cccc(CO)c2)cc1	-7	4	15	31*	2	1
Cc1c(C)c2ccc(O)c(CN3CCCC3)c2oc1=O	2	4	0	-4	8	1
Cc1cccc2sc(N(CCCN(C)C)C(=O)c3ccc(Cl)s3)nc12	12	-35	8	-17	-49	24
O=C(CN1CCN(C(=O)C2CCCO2)CC1)Nc1cc(C(F)(F)F)ccc1Cl (stereo not given)	4	4	3	-3	3	-7
CCCCn1nnnc1C(c1ccc(OC)cc1)N1CCN(C/C=C/c2ccccc2)CC1 (stereo not given)	23	-22	1	-7	-13	21
CCCCS(=O)(=O)N1CCN(S(=O)(=O)c2ccc(Cl)s2)CC1	11	-4	1	-2	-4	1
CCOC(=O)C1(Cc2cccc(Cl)c2)CCCN(C(=O)CCOC)C1 (stereo not given)	-10	6	2	1	24*	-15
